Results pooled from the literature.
Each line is one published result; the experiments were not run side by side.
Target: Homeodomain-interacting protein kinase 2 (HIPK2, Homo sapiens, UniProt Q9H2X6)
Read-out: enzyme activity
Action: inhibitor

O=C(O)c1ccc2c(c1)nc(Nc1ccc(Cl)cc1)c1ccncc12  remaining activity (radiometric; 1 µM): -1%
CC(C)(C)c1nc2c(s1)c1nc(N)ncc1c1ccc(NS(=O)(=O)c3c(F)cccc3F)c(F)c12  remaining activity (radiometric; 1 µM): 80%
COc1cc(Nc2cnc(C#N)c(O[C@H](C)CN(C)C)n2)ncc1-c1cnn(C)c1  remaining activity (radiometric; 1 µM): 89%
Cc1sc(C(=O)NC2COC2)cc1-n1cc(NC(=O)Nc2c(F)cccc2Cl)cn1  remaining activity (10 µM): 103%
CC(C)(C)C(=O)c1sc(NC2CCCCC2)nc1N  remaining activity (10 µM): 79%
O=C(O)c1ccc2c(c1)nc(NCCc1cccc(F)c1)c1ncncc12  remaining activity (radiometric; 1 µM): 6%
COc1cc(Cl)c(C(=O)N[C@@H](CN[C@H]2CC[C@@H](N)CC2)Cc2ccc(C#N)cc2)cc1-c1ccc(CN[C@H](C)c2ccc(C)cc2)o1  remaining activity (1 µM): 105%
CC(C)(O)[C@H]1CC[C@H](Nc2ccc3ncc(-c4cccc(C(F)(F)F)c4)n3n2)CC1  remaining activity (1 µM): 70.3%
O=C(O)c1ccc2c(c1)nc(Nc1ccccc1)c1ncncc12  remaining activity (radiometric; 1 µM): 2%
O=C(Nc1cnn(-c2csc(C(=O)NC3COC3)c2)c1)Nc1ccccc1Cl  remaining activity (5 µM): 102%
O=C(O)c1ccc2c(c1)nc(NCCc1ccccc1)c1ccncc12  remaining activity (radiometric; 1 µM): 4%
FC(F)c1nc2ccccc2n1-c1nc(N2CCOCC2)nc(N2CCOCC2)n1  remaining activity (10 µM): 63%
